Results reported in paper PMC5108244 (ACS Infectious Diseases, 2016).

Experiments:
[1] = system: T. brucei brucei TREU667 strain; assay: Late-stage T. brucei infection model in mice; assay type: in vivo; settings: mice n = 5, orally 25 mg/kg qd for 10 days, monitored 90 days
Summary of the method: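 Female Swiss Webster mice (6–8 weeks, n = 5/group) infected ip on day 0 with 1 × 10^4 donor-mouse parasites in IMDM. From day 7, oral dosing for 10 days in DMSO/EtOH/Tween-80/saline: test compound 50 mg/kg bid, benzoxaborole control 25 mg/kg qd, vehicle bid. Diminazene control: single ip dose of 10 mg/kg on day 7. Tail blood checked microscopically at least twice weekly to day 30, then weekly to day 90. Parasitemic mice euthanized.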

[2] = system: T. brucei rhodesiense STIB900 strain; assay: Early-stage T. brucei infection model in mice; assay type: in vivo
Summary of the method: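 Female Swiss Webster mice (6–8 weeks, n = 4/group) infected ip on day 0 with 1 × 10^4 fresh-culture bloodstream-form parasites diluted in IMDM. Oral dosing twice daily, days 2–5 (eight doses), in 5% DMSO, 7% EtOH, 3% Tween-80 in saline; vehicle group in parallel; benzoxaborole reference as positive control. Parasitemia checked microscopically in tail blood through day 60.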

CC1(C)OB(O)c2cc(NC(=O)c3ccc(F)cc3C(F)(F)F)ccc21 [compound 14, 4-fluoro-N-(1-hydroxy-3,3-dimethyl-2,1-benzoxaborol-6-yl)-2-(trifluoromethyl)benzamide]
mice free of infection at the end of the experiment [1]: all survived and were free of infection | cures as of day 60 ([2]; mice n = 4, 1 mg/kg po bid for 4 days): 0/4 | cures as of day 60 ([2]; mice n = 4, 5 mg/kg po bid for 4 days): 1/4 | cures as of day 60 ([2]; mice n = 4, 10 mg/kg po bid for 4 days): 4/4
